Data reported in ChEMBL document CHEMBL2434966, “Novel N-4-piperazinyl-ciprofloxacin-chalcone hybrids: synthesis, physicochemical properties, anticancer and topoisomerase I and II inhibitory activity” (Eur J Med Chem, 2013).
In brackets after ≈: the same amount, converted by molar mass.

Experiments:
[1] = Aqueous solubility of the compound at pH 7.8 by UV spectroscopic analysis; type: physicochemical; conditions: aqueous solution
How it was run: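 Excess solid (10 mg) shaken in buffer at pH 6.9 or 7.8, 37 °C. The filtrate was diluted into the linear calibration range and dissolved drug measured by UV absorbance at λmax 272 nm. Values are the average of at least three agreeing independent measurements.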

[2] = test system: PC-3; assay: Growth inhibition of human PC3 cells after 48 hrs by sulforhodamine B assay; type: functional; conditions: PC-3, 48 h
How it was run: (§1)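 NCI five-dose screen on the full 60-cell-line panel. Cells were given 10-fold dilutions from 10^-4 to 10^-8 M with continuous 48 h exposure, and growth was read by SRB staining. Percent growth was taken from time-zero, control and treated absorbances. GI50, TGI and LC50 were then derived, the GI50 being the concentration that gives a 50% lower net protein increase than control.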

[3] = test system: SN12C; assay: Growth inhibition of human SN12C cells after 48 hrs by sulforhodamine B assay; type: functional; how it was run: as §1
[4] = test system: RXF 393; assay: Growth inhibition of human RXF393 cells after 48 hrs by sulforhodamine B assay; type: functional; conditions: RXF 393, 48 h; how it was run: as §1
[5] = test system: OVCAR-8; assay: Growth inhibition of human OVCAR8 cells after 48 hrs by sulforhodamine B assay; type: functional; conditions: OVCAR-8, 48 h; how it was run: as §1
[6] = test system: M14; assay: Growth inhibition of human M14 cells after 48 hrs by sulforhodamine B assay; type: functional; conditions: M14, 48 h
How it was run: (§2)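 NCI 60-panel five-dose test at 10-fold dilutions, 10^-4 to 10^-8 M, with 48 h continuous exposure and SRB protein read-out. Percent growth derived from time-zero, untreated-control and treated absorbances. GI50 is the concentration where [(Ti-Tz)/(C-Tz)]×100 = 50. TGI is taken at Ti = Tz. LC50 is taken at [(Ti-Tz)/Tz]×100 = -50.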

[7] = test system: SNB-75; assay: Growth inhibition of human SNB75 cells after 48 hrs by sulforhodamine B assay; type: functional; conditions: SNB-75, 48 h
How it was run: (§3)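 NCI 60-cell panel, five concentrations (10-fold dilutions, 0.01–100 µM), 48 h continuous exposure; SRB protein stain read spectrophotometrically. Percent growth from time-zero, untreated-control and treated absorbances. GI50 is the concentration giving 50% lower net protein increase than control. Values beyond the tested range are reported as more or less than the highest or lowest concentration.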

[8] = test system: SF-295; assay: Growth inhibition of human SF295 cells after 48 hrs by sulforhodamine B assay; type: functional; conditions: SF-295, 48 h; how it was run: as §1
[9] = test system: SW-620; assay: Growth inhibition of human SW620 cells after 48 hrs by sulforhodamine B assay; type: functional; conditions: SW-620, 48 h; how it was run: as §3
[10] = test system: HT-29; assay: Growth inhibition of human HT-29 cells after 48 hrs by sulforhodamine B assay; type: functional; conditions: HT-29, 48 h; how it was run: as §2
[11] = test system: HCT-116; assay: Growth inhibition of human HCT116 cells after 48 hrs by sulforhodamine B assay; type: functional; conditions: HCT-116, 48 h; how it was run: as §2
[12] = test system: SR; assay: Growth inhibition of human SR cells after 48 hrs by sulforhodamine B assay; type: functional; how it was run: as §3
[13] = test system: MOLT-4; assay: Growth inhibition of human MOLT4 cells after 48 hrs by sulforhodamine B assay; type: functional; conditions: MOLT-4, 48 h; how it was run: as §1
[14] = test system: MDA-MB-231; assay: Growth inhibition of human MDA-MB-231 cells assessed as cell growth at 10^-5 M after 48 hrs by sulforhodamine B assay; type: functional; conditions: MDA-MB-231, 48 h, read-out: Activity
How it was run: (§4)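 NCI 60-cell-line primary one-dose screen. Cells were exposed to a single 10^-5 M concentration for 48 h. The end point was sulforhodamine B protein staining, read spectrophotometrically. Results are reported as percent growth of treated cells relative to untreated control cells.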

[15] = test system: MCF7; assay: Growth inhibition of human MCF7 cells assessed as cell growth at 10^-5 M after 48 hrs by sulforhodamine B assay; type: functional; conditions: MCF7, 48 h, read-out: Activity
How it was run: (§5)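 NCI 60-cell-line primary screen. Single concentration of 10^-5 M, 48 h incubation. End point by sulforhodamine B protein staining read spectrophotometrically. Reported as percent growth of treated cells relative to untreated control cells.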

[16] = test system: TK-10; assay: Growth inhibition of human TK10 cells assessed as cell growth at 10^-5 M after 48 hrs by sulforhodamine B assay; type: functional; conditions: TK-10, 48 h, read-out: Activity
How it was run: (§6)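 NCI primary one-dose screen: single concentration of 10^-5 M added to culture, 48 h incubation, SRB protein-dye endpoint. Percent growth of treated cells measured spectrophotometrically against untreated controls.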

[17] = test system: OVCAR-5; assay: Growth inhibition of human OVCAR5 cells assessed as cell growth at 10^-5 M after 48 hrs by sulforhodamine B assay; type: functional; conditions: OVCAR-5, 48 h, read-out: Activity; how it was run: as §4
[18] = test system: UACC-62; assay: Growth inhibition of human UACC62 cells assessed as cell growth at 10^-5 M after 48 hrs by sulforhodamine B assay; type: functional; conditions: UACC-62, 48 h, read-out: Activity; how it was run: as §6
[19] = test system: M14; assay: Growth inhibition of human M14 cells assessed as cell growth at 10^-5 M after 48 hrs by sulforhodamine B assay; type: functional; conditions: M14, 48 h, read-out: Activity; how it was run: as §5
[20] = test system: SNB-75; assay: Growth inhibition of human SNB75 cells assessed as cell growth at 10^-5 M after 48 hrs by sulforhodamine B assay; type: functional; conditions: SNB-75, 48 h, read-out: Activity; how it was run: as §6
[21] = test system: SF-295; assay: Growth inhibition of human SF295 cells assessed as cell growth at 10^-5 M after 48 hrs by sulforhodamine B assay; type: functional; conditions: SF-295, 48 h, read-out: Activity; how it was run: as §4
[22] = test system: HCT-15; assay: Growth inhibition of human HCT15 cells assessed as cell growth at 10^-5 M after 48 hrs by sulforhodamine B assay; type: functional; conditions: HCT-15, 48 h, read-out: Activity; how it was run: as §5
[23] = test system: NCI-H322M; assay: Growth inhibition of human NCI-H322M cells assessed as cell growth at 10^-5 M after 48 hrs by sulforhodamine B assay; type: functional; conditions: read-out: Activity; how it was run: as §4
[24] = test system: HOP-62; assay: Growth inhibition of human HOP62 cells assessed as cell growth at 10^-5 M after 48 hrs by sulforhodamine B assay; type: functional; conditions: HOP-62, 48 h, read-out: Activity; how it was run: as §5
[25] = test system: RPMI-8226; assay: Growth inhibition of human RPMI8226 cells assessed as cell growth at 10^-5 M after 48 hrs by sulforhodamine B assay; type: functional; conditions: RPMI-8226, 48 h, read-out: Activity; how it was run: as §4
[26] = read-out: LC50 (the source's name)

COc1cc(/C=C/C(=O)c2ccc(NC(=O)CN3CCN(c4cc5c(cc4F)c(=O)c(C(=O)O)cn5C4CC4)CC3)cc2)cc(OC)c1OC
solubility [1]: 2.01 µg/mL (≈ 2.94 µM) | GI50 [2]: 0.56 µM | LC50 [2]: > 100 µM | TGI [2]: > 100 µM | GI50 [3]: 0.53 µM | LC50 (lethal concentration, 50% net cell kill) [3]: > 100 µM | TGI [3]: 12.2 µM | GI50 [4]: 0.34 µM | TGI [4]: 1.06 µM | CC50 [4, 26]: 3.47 µM | GI50 [5]: 0.34 µM | TGI [5]: 26.7 µM | CC50 [5, 26]: > 100 µM | GI50 [6]: 0.77 µM | LC50 (concentration giving 50% net cell kill) [6]: > 100 µM | TGI [6]: 7.16 µM | GI50 [7]: 5.75 µM | TGI [7]: > 100 µM | CC50 [7, 26]: > 100 µM | GI50 [8]: 0.53 µM | LC50 (concentration giving 50% net cell kill) [8]: 53.1 µM | TGI [8]: 3.13 µM | GI50 [9]: 0.42 µM | TGI [9]: 3.2 µM | CC50 [9, 26]: > 100 µM | GI50 [10]: 0.23 µM | TGI [10]: 0.63 µM | CC50 [10, 26]: 9.13 µM | GI50 [11]: 0.23 µM | TGI [11]: 0.69 µM | GI50 [12]: 0.21 µM | LC50 (concentration killing 50% of cells) [12]: > 100 µM | TGI [12]: > 100 µM | GI50 [13]: 0.31 µM | CC50 [13, 26]: > 100 µM | growth at 10 µM [14]: 27.6% | growth at 10 µM [15]: 26.5% | growth at 10 µM [16]: 19.1% | growth at 10 µM [17]: 16.9% | growth at 10 µM [18]: -23.5% | growth at 10 µM [19]: -14.1% | growth at 10 µM [20]: 76.6% | growth at 10 µM [21]: -27.2% | growth at 10 µM [22]: 18.2% | growth at 10 µM [23]: -7.05% | growth at 10 µM [24]: 4.38% | growth at 10 µM [25]: -18.8%
